Laboratory results published in ChEMBL document CHEMBL3593207, “Imidazole clubbed 1,3,4-oxadiazole derivatives as potential antifungal agents” (2015).
≈ marks a conversion by molar mass, not a printed value.

Columns and labels:
Candida tropicalis [1] = assay: Antifungal activity against clinical isolates of Candida tropicalis 2356 at 2 times MIC after 48 hrs by disc diffusion assay; type: functional
How it was run: (§1)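 Cells (10^3 cells ml−1) grown in YPD were mixed into molten agar (~40 °C) and poured into 100-mm plates. Filter discs (4 mm) were spotted with 10 µl of compound at 1/2 × MIC, MIC or 2 × MIC. Fluconazole and 1% DMSO were the controls. Plates were incubated at 37 °C for 48 h and inhibition zone diameters recorded in mm.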

Candida tropicalis [2] = assay: Inhibition of ergosterol biosynthesis in Candida tropicalis 2356 assessed as ergosterol content at MIC after 16 hrs by spectrophotometer analysis; type: functional; parameters: scale not given: the % may be the effect or the level left
How it was run: (§2)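 Cells were pelleted and washed, and wet weight taken. Pellets were saponified in 25% alcoholic KOH at 85 °C for 1 h. Sterols were extracted into n-heptane/water. Ergosterol content is expressed relative to untreated control cells.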

Candida albicans [3] = assay: Antifungal activity against clinical isolates of Candida albicans 2367 at 2 times MIC after 48 hrs by disc diffusion assay; type: functional; how it was run: as §1
Candida albicans [4] = assay: Antifungal activity against clinical isolates of Candida albicans 2367 at MIC after 48 hrs by disc diffusion assay; type: functional; how it was run: as §1
Candida albicans [5] = assay: Antifungal activity against clinical isolates of Candida albicans 2367 at half MIC after 48 hrs by disc diffusion assay; type: functional; how it was run: as §1
Candida tropicalis [6] = assay: Antifungal activity against Candida tropicalis ATCC 750 by broth microdilution assay; type: functional
How it was run: (§3)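 CLSI M27-A3 broth microdilution. Compounds diluted to 1 mg/ml in 1% DMSO. Fluconazole (1 mg/ml) served as positive control, 1% DMSO as vehicle control, with media and culture controls. Triplicate at each concentration, repeated thrice. Inocula came from YPDA stocks subcultured in broth for 48 h at 37 °C.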

Candida albicans [7] = assay: Antifungal activity against clinical isolates of Candida albicans 2367 by broth microdilution assay; type: functional; how it was run: as §3
Candida albicans [8] = assay: Antifungal activity against clinical isolates of Candida albicans 2323 at half MIC after 48 hrs by disc diffusion assay; type: functional; how it was run: as §1
Candida albicans [9] = assay: Antifungal activity against clinical isolates of Candida albicans 2779 at 2 times MIC after 48 hrs by disc diffusion assay; type: functional; how it was run: as §1
Candida albicans [10] = assay: Inhibition of ergosterol biosynthesis in Candida albicans 2323 assessed as ergosterol content at MIC after 16 hrs by spectrophotometer analysis; type: functional; parameters: scale not given: the % may be the effect or the level left; how it was run: as §2
Candida tropicalis [11] = assay: Inhibition of ergosterol biosynthesis in Candida tropicalis ATCC 750 assessed as ergosterol content at 1/2 MIC after 16 hrs by spectrophotometer analysis; type: functional; parameters: scale not given: the % may be the effect or the level left; how it was run: as §2
Candida albicans [12] = assay: Inhibition of ergosterol biosynthesis in Candida albicans 2367 assessed as ergosterol content at 1/2 MIC after 16 hrs by spectrophotometer analysis; type: functional; parameters: scale not given: the % may be the effect or the level left; how it was run: as §2
Candida tropicalis [13] = assay: Cytotoxicity against Candida tropicalis ATCC 750 at MIC after 24 hrs by WST1 assay
Candida albicans [14] = assay: Inhibition of ergosterol biosynthesis in Candida albicans 2367 assessed as ergosterol content at MIC after 16 hrs by spectrophotometer analysis; type: functional; parameters: scale not given: the % may be the effect or the level left; how it was run: as §2
Candida tropicalis [15] = assay: Antifungal activity against Candida tropicalis ATCC 750 at 2 times MIC after 48 hrs by disc diffusion assay; type: functional; how it was run: as §1
Candida tropicalis [16] = assay: Antifungal activity against clinical isolates of Candida tropicalis 2356 at half MIC after 48 hrs by disc diffusion assay; type: functional; how it was run: as §1
Candida albicans [17] = assay: Antifungal activity against clinical isolates of Candida albicans 2323 by broth microdilution assay; type: functional; how it was run: as §3
Candida tropicalis [18] = assay: Antifungal activity against Candida tropicalis ATCC 750 at MIC after 48 hrs by disc diffusion assay; type: functional; how it was run: as §1
Candida tropicalis [19] = assay: Inhibition of ergosterol biosynthesis in Candida tropicalis 2356 assessed as ergosterol content at 1/2 MIC after 16 hrs by spectrophotometer analysis; type: functional; parameters: scale not given: the % may be the effect or the level left; how it was run: as §2
Candida albicans [20] = assay: Antifungal activity against clinical isolates of Candida albicans 2323 at 2 times MIC after 48 hrs by disc diffusion assay; type: functional; how it was run: as §1
Candida albicans [21] = assay: Antifungal activity against clinical isolates of Candida albicans 2779 at MIC after 48 hrs by disc diffusion assay; type: functional; how it was run: as §1
Candida albicans [22] = assay: Antifungal activity against clinical isolates of Candida albicans 2779 by broth microdilution assay; type: functional; how it was run: as §3
Candida tropicalis [23] = assay: Antifungal activity against clinical isolates of Candida tropicalis 2029 by broth microdilution assay; type: functional; how it was run: as §3
Candida albicans [24] = assay: Antifungal activity against Candida albicans ATCC 10261 at half MIC after 48 hrs by disc diffusion assay; type: functional; how it was run: as §1
Candida tropicalis [25] = assay: Inhibition of ergosterol biosynthesis in Candida tropicalis 2029 assessed as ergosterol content at MIC after 16 hrs by spectrophotometer analysis; type: functional; parameters: scale not given: the % may be the effect or the level left; how it was run: as §2
Candida tropicalis [26] = assay: Inhibition of ergosterol biosynthesis in Candida tropicalis 2029 assessed as ergosterol content at 1/2 MIC after 16 hrs by spectrophotometer analysis; type: functional; parameters: scale not given: the % may be the effect or the level left; how it was run: as §2
Candida albicans [27] = assay: Antifungal activity against Candida albicans ATCC 10261 at 2 times MIC after 48 hrs by disc diffusion assay; type: functional; how it was run: as §1
Candida albicans [28] = assay: Inhibition of ergosterol biosynthesis in Candida albicans ATCC 10261 assessed as ergosterol content at MIC after 16 hrs by spectrophotometer analysis; type: functional; parameters: scale not given: the % may be the effect or the level left; how it was run: as §2
Candida albicans [29] = assay: Antifungal activity against Candida albicans ATCC 10261 by broth microdilution assay; type: functional; how it was run: as §3
Candida albicans [30] = assay: Antifungal activity against clinical isolates of Candida albicans 2779 at half MIC after 48 hrs by disc diffusion assay; type: functional; how it was run: as §1
Candida albicans [31] = assay: Cytotoxicity against Candida albicans ATCC 10261 at MIC after 24 hrs by WST1 assay; type: functional
How it was run: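 Candida cells were exposed to MIC and sub-MIC levels for 24 h in microplates, then to WST-1/CEC dye for 30 min at 37 °C. Plates were shaken 1 min and the reaction stopped with 1% SDS. Formazan was read at 450 nm. % cytotoxicity = 100 × (cell control − experimental)/cell control. Triplicates, mean ± SD.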

Candida albicans [32] = assay: Antifungal activity against clinical isolates of Candida albicans 2323 at MIC after 48 hrs by disc diffusion assay; type: functional; how it was run: as §1
Candida albicans [33] = assay: Inhibition of ergosterol biosynthesis in Candida albicans 2779 assessed as ergosterol content at 1/2 MIC after 16 hrs by spectrophotometer analysis; type: functional; parameters: scale not given: the % may be the effect or the level left; how it was run: as §2
Candida tropicalis [34] = assay: Antifungal activity against clinical isolates of Candida tropicalis 2356 by broth microdilution assay; type: functional; how it was run: as §3
Candida albicans [35] = assay: Inhibition of ergosterol biosynthesis in Candida albicans 2323 assessed as ergosterol content at 1/2 MIC after 16 hrs by spectrophotometer analysis; type: functional; parameters: scale not given: the % may be the effect or the level left; how it was run: as §2
Candida albicans [36] = assay: Inhibition of ergosterol biosynthesis in Candida albicans 2779 assessed as ergosterol content at MIC after 16 hrs by spectrophotometer analysis; type: functional; parameters: scale not given: the % may be the effect or the level left; how it was run: as §2
Candida tropicalis [37] = assay: Antifungal activity against Candida tropicalis ATCC 750 at half MIC after 48 hrs by disc diffusion assay; type: functional; how it was run: as §1
Candida tropicalis [38] = assay: Antifungal activity against clinical isolates of Candida tropicalis 2356 at MIC after 48 hrs by disc diffusion assay; type: functional; how it was run: as §1
Candida tropicalis [39] = assay: Inhibition of ergosterol biosynthesis in Candida tropicalis ATCC 750 assessed as ergosterol content at MIC after 16 hrs by spectrophotometer analysis; type: functional; parameters: scale not given: the % may be the effect or the level left
How it was run: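 Cells were harvested, washed, and wet pellet weight recorded. Pellets were saponified in 3 mL 25% alcoholic KOH at 85 °C for 1 h, then sterols extracted into n-heptane. Ergosterol is expressed relative to untreated control cells.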

Candida albicans [40] = assay: Antifungal activity against Candida albicans ATCC 10261 at MIC after 48 hrs by disc diffusion assay; type: functional; how it was run: as §1
Candida tropicalis [41] = assay: Antifungal activity against clinical isolates of Candida tropicalis 2029 at 2 times MIC after 48 hrs by disc diffusion assay; type: functional; how it was run: as §1
Candida tropicalis [42] = assay: Antifungal activity against clinical isolates of Candida tropicalis 2029 at MIC after 48 hrs by disc diffusion assay; type: functional; how it was run: as §1
Candida tropicalis [43] = assay: Antifungal activity against clinical isolates of Candida tropicalis 2029 at half MIC after 48 hrs by disc diffusion assay; type: functional; how it was run: as §1
Candida albicans [44] = assay: Inhibition of ergosterol biosynthesis in Candida albicans ATCC 10261 assessed as ergosterol content at 1/2 MIC after 16 hrs by spectrophotometer analysis; type: functional; parameters: scale not given: the % may be the effect or the level left; how it was run: as §2

SMILES: CCc1ccnc(-c2nccn2Cc2nnc(-c3ccc(N)cc3)o2)c1
- inhibition zone (IZ) (Candida tropicalis [1]): 7 mm
- Activity (Candida tropicalis [2]): 86%
- inhibition zone (IZ) (Candida albicans [3]): 7 mm
- inhibition zone (IZ) (Candida albicans [4]): 5 mm
- inhibition zone (IZ) (Candida albicans [5]): 2 mm
- MIC (Candida tropicalis [6]): 16 µg/mL (≈ 46.2 µM)
- MIC (Candida albicans [7]): 32 µg/mL (≈ 92.4 µM)
- inhibition zone (IZ) (Candida albicans [8]): 0 mm
- inhibition zone (IZ) (Candida albicans [9]): 11 mm
- Activity (Candida albicans [10]): 89%
- Activity (Candida tropicalis [11]): 41%
- Activity (Candida albicans [12]): 45%
- Activity (Candida tropicalis [13]): 80.81%
- Activity (Candida albicans [14]): 81%
- inhibition zone (IZ) (Candida tropicalis [15]): 13 mm
- inhibition zone (IZ) (Candida tropicalis [16]): 0 mm
- MIC (Candida albicans [17]): 32 µg/mL (≈ 92.4 µM)
- inhibition zone (IZ) (Candida tropicalis [18]): 9 mm
- Activity (Candida tropicalis [19]): 52%
- inhibition zone (IZ) (Candida albicans [20]): 7 mm
- inhibition zone (IZ) (Candida albicans [21]): 8 mm
- MIC (Candida albicans [22]): 64 µg/mL (≈ 185 µM)
- MIC (Candida tropicalis [23]): 32 µg/mL (≈ 92.4 µM)
- inhibition zone (IZ) (Candida albicans [24]): 7 mm
- Activity (Candida tropicalis [25]): 84%
- Activity (Candida tropicalis [26]): 44%
- inhibition zone (IZ) (Candida albicans [27]): 13 mm
- Activity (Candida albicans [28]): 98%
- MIC (Candida albicans [29]): 16 µg/mL (≈ 46.2 µM)
- inhibition zone (IZ) (Candida albicans [30]): 1 mm
- Activity (Candida albicans [31]): 87.27%
- inhibition zone (IZ) (Candida albicans [32]): 4 mm
- Activity (Candida albicans [33]): 42%
- MIC (Candida tropicalis [34]): 125 µg/mL (≈ 361 µM)
- Activity (Candida albicans [35]): 43%
- Activity (Candida albicans [36]): 81%
- inhibition zone (IZ) (Candida tropicalis [37]): 5 mm
- inhibition zone (IZ) (Candida tropicalis [38]): 4 mm
- Activity (Candida tropicalis [39]): 98%
- inhibition zone (IZ) (Candida albicans [40]): 10 mm
- inhibition zone (IZ) (Candida tropicalis [41]): 8 mm
- inhibition zone (IZ) (Candida tropicalis [42]): 5 mm
- inhibition zone (IZ) (Candida tropicalis [43]): 2 mm
- Activity (Candida albicans [44]): 57%

SMILES: CCc1ccnc(-c2nccn2Cc2nnc(-c3ccccc3N)o2)c1
- MIC (Candida tropicalis [6]): > 1000 µg/mL
- MIC (Candida albicans [7]): > 1000 µg/mL
- MIC (Candida albicans [17]): > 1000 µg/mL
- MIC (Candida albicans [22]): > 1000 µg/mL
- MIC (Candida tropicalis [23]): > 1000 µg/mL
- MIC (Candida albicans [29]): > 1000 µg/mL
- MIC (Candida tropicalis [34]): > 1000 µg/mL
